Assay outcomes (PubChem)
Candida biofilm – kills Candida albicans biofilms | AID 834 | C. albicans biofilm + clotrimazole, Alamar Blue | 85,000 compounds, 0.14% hits | inhibition, % at 6 µM;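 active means inhibition above 20%; inactive means inhibition below 20%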;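 further: preformed 24 hr biofilms exposed to compound for 48 hr; 0% = biofilm without compound and 100% = blank killed by clotrimazole plus chlorhexidine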
PostGolgi ctrl – growth of the yeast control strain, post-Golgi counter-screen; 98,000 compounds, 5% hits; inhibition, % at 10 µM; efflux-deficient yeast background strain, growth absorbance A615, 16 h
FAK inh – FAK (human) kinase inhibition; Q05397; biochemical FAK kinase activity assay; inhibition, %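 (tested at 7 µM)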; 97,000 compounds, 0.84% hits; in the data active means inhibition above about 19%;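 further: 0% = DMSO and 100% = reference compound high control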
tolC growth inh – growth inhibitors of E. coli BW25113 tolC mutant; OD615; growth inhibition, % at 10 µM (by protocol); 65,000 compounds, 2.2% hits;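 active means growth inhibition at or above a cutoff equal to the mean over every tested compound plus 3 SD, cut at about 60% in these data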;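 further: growth measured after 20 h incubation at 37 °C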
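Doses: one dose of 10 µM final / Material: E. coli BW25113 ΔtolC::kan, tolC deletion mutant strain / Buffer or medium: LB with kanamycin 50 µg/mL / Evaluation: percent growth inhibition / Detection: optical density read at 615 nm / Incubation: 37 °C, 20 h exposure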
PostGolgi yeast – growth inhibition of a yeast mutant, post-Golgi transport screen | post-Golgi transport phenotypic cell assay | 98,000 compounds, 0.9% hits | inhibition, % at 10 µM;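 further: yeast cells grown in 1536-well plates; yeast grown about 18 h at 30C before absorbance read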
PTK2B oligo ant – Pyk2 (human) oligomerization antagonism | Q293 cells, Pyk2 FERM NanoBiT luminescence; stronger effect = lower value | z-score (the deposit names both 25 µM and 10 µM) | 99,000 compounds, 0.83% hits;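 active means Z-score of -3 or lower, scaled per plate to the spread of control and sample wells; inactive means z-score above -3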;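 further: negative z-score means lost luminescence so less FERM oligomerization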
* marks the source's active call; other numbers are inactive results; x = no result given. Hits are enriched below; roughly 6.9% of the tested compounds scored in any of these assays. Unless noted, no stated cut-off is given here; in the data, active means inhibition above about 30%; inactive means the rest.

SMILES	Candida biofilm	PostGolgi ctrl	FAK inh	tolC growth inh	PostGolgi yeast	PTK2B oligo ant
CC(C)c1ccc2c(c1)C(c1ccc(N3CCOCC3)cc1)=NNC(c1cccs1)=N2	x	42*	-2	x	-1	-0.51
CC(C)CCn1c(SCCc2ccccc2)nc2c1c(=O)[nH]c(=O)n2C	4	35*	0	13	-7	-1.5
COC(=O)c1c(NC(NC(=O)C(C)(C)C)C(Cl)(Cl)Cl)sc2c1CCC2 (centres undefined)	x	51*	-4	x	-2	-0.71
CCCCn1c(SCC(=O)Nc2sc3c(c2C(N)=O)CCC3)nnc1-c1ccccc1	9	x	4	x	x	0.63
O=C1/C(=C\c2ccccn2)SC(=S)N1Nc1ncc(C(F)(F)F)cc1Cl	1	0	-12	x	10	-0.36
CCn1c2ccccc2c2cc(/C=N/n3cnnc3)ccc21	8	42*	1	40	10	-1.6
O=C(c1nn(Cc2ccccc2)c(=O)c2ccccc12)N1CCc2ccccc2C1	6	57*	3	x	-6	1.2
CCCCC(c1nnnn1CC1CCCO1)N1CCN(c2cc(Cl)ccc2C)CC1 (centres undefined)	4	31*	-7	6	1	-1.9
Cc1nnc(SC(=O)N2c3ccccc3Sc3ccccc32)s1	x	75*	x	69*	13	-2.6
c1ccc2sc(Cc3nnc4n3CCCCC4)nc2c1	5	41*	x	-14	-2	-0.16
COC(=O)c1ccc2c(c1)N(Cc1cc(C)ccc1C)C(=O)c1ccccc1S2=O (centres undefined)	0	x	x	-14	x	x
CN1c2ccccc2C(O)=C(C(=S)Nc2ccc(Cl)cc2)S1(=O)=O	x	27	-3	x	5	-3.2*
COc1ccc(C(C(=O)OC(C)CN(C)C)c2ccccc2)cc1 (centres undefined)	x	1	-2	-18	35*	0.56
CN(C)c1ccnc2sc(C(=O)NCc3ccccc3)c(N)c12	10	63*	10	20	13	1
COc1cccc(NC(=O)CSc2nnc(-c3cc(-c4ccccn4)nc4ccccc34)o2)c1	8	50*	1	12	-7	-0.23
Cc1ccc(C)c(OCC(=O)Nc2nc3ccc([N+](=O)[O-])cc3s2)c1C	x	34*	-3	x	6	-0.79
O=c1cc(CN2CCN(S(=O)(=O)c3ccc4c(c3)OCCO4)CC2)c2ccc(O)cc2o1	x	19	2	x	0	-3.9*
COc1ccc(-c2nnc(N3CCCCC3)c3ccccc23)cc1	x	30	0	x	2	-1.4
COc1ccc(-c2oc(/N=C/N3CCOCC3)c(C#N)c2-c2ccc(OC)cc2)cc1	6	9	2	20	10	-3.6*
Cc1cccc(C)c1NS(=O)(=O)c1ccc2c(c1)C(=O)c1ccccc1C2=O	x	x	x	x	x	-0.04
CCCc1nnc(NC(=O)C(C)N2C(=O)C3C4C=CC(C4)C3C2=O)s1 (centres undefined)	6	7	0	-9	-3	0.41
CN1CCN(C(=O)CN(Cc2ccccc2)S(C)(=O)=O)CC1	8	-4	1	x	-9	0.27
O=S(=O)(Nc1ccc(-n2cccc2)cc1)c1ccccc1	x	33*	-2	x	4	-2.2
O=C(c1ccc(Cl)cc1)c1oc2ccccc2c1CS(=O)c1ccccc1 (centres undefined)	x	49*	7	x	-4	-0.82
C=CCOc1c(Cl)cc(C2NC(=O)NC(C)=C2C(=O)OC)cc1Cl (centres undefined)	1	51*	4	18	7	-2.4
SMILES	Candida biofilm	PostGolgi ctrl	FAK inh	tolC growth inh	PostGolgi yeast	PTK2B oligo ant
COc1cc(-c2nn3c(COc4ccccc4)nnc3s2)cc(OC)c1OC	6	12	x	7	4	0.6
C(=N\N1CCN(Cc2cccc3ccccc23)CC1)/c1ccco1	8	1	3	x	4	-0.32
O=C(Nc1ccccc1C(=O)OCC(=O)N1CCc2ccccc2C1)c1ccco1	0	32*	7	34	1	-1
CCOC(=O)CS(=O)(=O)c1nc(-c2ccc(F)cc2)cc(C(F)(F)F)n1	6	48*	x	18	8	-0.08
O=C(NCc1ccc2c(c1)OCO2)c1ccncc1	6	3	x	-10	-11	1.1
COc1ccc(OCC(=O)Nc2ccccc2OC)cc1	7	0	x	13	4	0.92
O=C(CSc1nccn1-c1cccc(Cl)c1)Nc1ccc2c(c1)OCCO2	-3	7	1	45	-3	x
Cc1ccccc1CSc1nnc(-c2cccs2)n1Cc1ccco1	3	23	5	x	-3	-1.9
NC(=S)N/N=C/c1ccc(-c2ccc(Cl)c(Cl)c2)o1	0	81*	-2	x	67*	-1.3
O=C(Nc1cc(C(F)(F)F)ccc1N1CCOCC1)c1ccc(Cl)nc1	x	9	0	x	1	-0.68
O=C(CSc1nn(-c2ccccc2)c(=S)s1)Nn1cnnc1	12	35*	x	-1	-7	1.2
CCCc1cc(=O)[nH]c(Nc2ccc(O)cc2)n1	2	-2	0	x	-2	-0.9
C=CCc1c(C)nc(SC)nc1Nc1ccc(C(C)=O)cc1	9	31*	-5	22	6	-1.5
CCCn1c(=O)c2ccccc2n2c(SCc3c(C(=O)OCC)oc4ccccc34)nnc12	x	51*	-1	18	22	0.65
O=C(C1CCC1)N1CCc2cc(S(=O)(=O)N3CCCCC3)ccc21	x	8	7	-5	-9	1.4
COc1ccccc1-c1nnc(SCc2nc3ccccc3[nH]2)n1C	5	2	0	7	-11	0.6
CSc1nc2cc(F)c(F)cc2n1C	9	0	-1	-22	-5	0.29
Cc1ccc(NC(=O)C(CC(C)C)NC(=O)C2CCC(C)CC2)nc1 (centres undefined)	-1	6	-2	x	0	-0.77
CCCCCn1c(N)c(-c2nc3ccccc3s2)c2c([N+](=O)[O-])nn(C)c(=O)c21	-6	12	4	x	6	0.98
CCN(CC)S(=O)(=O)c1cccc(-c2nnc(SCC#N)n2Cc2ccccc2)c1	18	33*	x	1	-4	-0.16
CCc1ccc(OCC(O)CNC(C)(C)C)cc1 (centres undefined)	-1	3	-1	x	-3	0.42
O=[N+]([O-])c1ccc(Oc2ccc(F)cc2)c2ccncc12	3	30	3	x	16	-0.77
Cc1ccnc(NC(=O)c2cccc(NC(=O)COc3ccccc3)c2)c1	x	-5	7	x	-15	-0.2
c1ccc(CNc2nc3ccccc3n3cnnc23)cc1	7	13	-5	x	-16	x
